Laboratory results reported in ChEMBL document CHEMBL4043093, “2-Oxo-3, 4-dihydropyrimido[4, 5-d]pyrimidinyl derivatives as new irreversible pan fibroblast growth factor receptor (FGFR) inhibitors” (Eur J Med Chem, 2017).

Key:
[1] = target: Fibroblast growth factor receptor 3 (Homo sapiens, UniProt P22607); test: Inhibition of human recombinant His-tagged FGFR3 cytoplasmic domain (399 to 806 residues) expressed in baculovirus using Tyr-4 peptide after 1 hr by FRET-based Z'-Lyte assay
[2] = system: Tyrosine-protein kinase ABL1 (Homo sapiens), P00519 [M351T]; test: Inhibition of human phosphorylated ABL1 M351T mutant (S229 to K512 residues) expressed in HEK293 cells assessed as residual activity at 1000 nM after 30 mins by Kinomescan method relative to control; assay type: cell-based
How it was run: (§1)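 Single-point screen at a fixed 1 µM, run within a 456-kinase DiscoveRx KINOMEscan panel. Each kinase's read-out is Percent Control, i.e. signal relative to a control without compound. Hits were scored by a Percent Control < 35 cut-off, and an S(35) selectivity score was calculated across the non-mutant kinases.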

[3] = target: Serine/threonine-protein kinase B-raf (Homo sapiens) (UniProt P15056); test: Inhibition of wild-type human partial length BRAF (S429 to E741 residues) expressed in HEK293 cells assessed as residual activity at 1000 nM after 30 mins by Kinomescan method relative to control; assay type: cell-based
[4] = target: Serine/threonine-protein kinase Chk2 (Homo sapiens) (UniProt O96017); test: Inhibition of wild-type human partial length CHEK2 (S253 to E574 residues) expressed in Escherichia coli BL21 assessed as residual activity at 1000 nM after 30 mins by Kinomescan method relative to control
[5] = target: Casein kinase I isoform delta (Homo sapiens) (UniProt P48730); test: Inhibition of wild-type human full length CSNK1D (M1 to K409 residues) expressed in Escherichia coli BL21 assessed as residual activity at 1000 nM after 30 mins by Kinomescan method relative to control; how it was run: as §1
[6] = system: Receptor-type tyrosine-protein kinase FLT3 (Homo sapiens), P36888 [D835V]; test: Inhibition of human partial length FLT3 D835V mutant (V592 to Y969 residues) expressed in Escherichia coli BL21 assessed as residual activity at 1000 nM after 30 mins by Kinomescan method relative to control
How it was run: (§2)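 KINOMEscan binding panel of 456 kinases, with the test compound at a single concentration of 1 µM. Read-out is Percent Control.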

[7] = target: Glycogen synthase kinase-3 alpha (Homo sapiens) (UniProt P49840); test: Inhibition of wild-type human full length GSK3A (M1 to S483 residues) expressed in Escherichia coli BL21 assessed as residual activity at 1000 nM after 30 mins by Kinomescan method relative to control
How it was run: (§3)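 Single-concentration screen at 1 µM across a 456-kinase KINOMEscan panel. The read-out is Percent Control for each kinase.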

[8] = target: Interleukin-1 receptor-associated kinase 3 (Homo sapiens) (UniProt Q9Y616); test: Inhibition of wild-type human partial length IRAK3 (V147 to E596 residues) expressed in Escherichia coli BL21 assessed as residual activity at 1000 nM after 30 mins by Kinomescan method relative to control
[9] = target: Mitogen-activated protein kinase kinase kinase kinase 3 (Homo sapiens) (UniProt Q8IVH8); test: Inhibition of wild-type human partial length MAP4K3 (M1 to D301 residues) expressed in Escherichia coli BL21 assessed as residual activity at 1000 nM after 30 mins by Kinomescan method relative to control
[10] = target: Tyrosine-protein kinase Mer (Homo sapiens) (UniProt Q12866); test: Inhibition of wild-type human partial length MERTK (R557 to L884 residues) expressed in Escherichia coli BL21 assessed as residual activity at 1000 nM after 30 mins by Kinomescan method relative to control
[11] = target: Muscle, skeletal receptor tyrosine-protein kinase (Homo sapiens) (UniProt O15146); test: Inhibition of wild-type human partial length MUSK (M553 to V869 residues) expressed in Escherichia coli BL21 assessed as residual activity at 1000 nM after 30 mins by Kinomescan method relative to control
[12] = target: Phosphorylase b kinase gamma catalytic chain, skeletal muscle/heart isoform (Homo sapiens) (UniProt Q16816); test: Inhibition of wild-type human full length PHKG1 (M1 to Y387 residues) expressed in Escherichia coli BL21 assessed as residual activity at 1000 nM after 30 mins by Kinomescan method relative to control; how it was run: as §3
[13] = system: Phosphatidylinositol 4,5-bisphosphate 3-kinase catalytic subunit alpha isoform (Homo sapiens), P42336 [E542K]; test: Inhibition of human partial length PIK3CA E542K mutant (R108 to N1068 residues) expressed in HEK293 cells assessed as residual activity at 1000 nM after 30 mins by Kinomescan method relative to control; assay type: cell-based; how it was run: as §2
[14] = system: Phosphatidylinositol 4,5-bisphosphate 3-kinase catalytic subunit alpha isoform (Homo sapiens), P42336 [E545A]; test: Inhibition of human partial length PIK3CA E545A mutant (R108 to N1068 residues) expressed in HEK293 cells assessed as residual activity at 1000 nM after 30 mins by Kinomescan method relative to control; assay type: cell-based; how it was run: as §2
[15] = system: Mycobacterium tuberculosis; test: Inhibition of wild-type Mycobacterium tuberculosis partial length PKNB (M1 to G279 residues) expressed in HEK293 cells assessed as residual activity at 1000 nM after 30 mins by Kinomescan method relative to control; assay type: cell-based; how it was run: as §1
[16] = target: Proto-oncogene tyrosine-protein kinase ROS (Homo sapiens) (UniProt P08922); test: Inhibition of wild-type human partial length ROS1 (A1921 to N2240 residues) expressed in Escherichia coli BL21 assessed as residual activity at 1000 nM after 30 mins by Kinomescan method relative to control
[17] = target: Serine/threonine-protein kinase Sgk1 (Homo sapiens) (UniProt O00141); test: Inhibition of wild-type human partial length SGK (I60 to L431 residues) expressed in HEK293 cells assessed as residual activity at 1000 nM after 30 mins by Kinomescan method relative to control; assay type: cell-based
[18] = target: Uncharacterized serine/threonine-protein kinase SBK3 (Homo sapiens) (UniProt P0C264); test: Inhibition of wild-type human partial length SgK110 (L22 to R329 residues) expressed in Escherichia coli BL21 assessed as residual activity at 1000 nM after 30 mins by Kinomescan method relative to control
[19] = target: Tyrosine-protein kinase SYK (Homo sapiens) (UniProt P43405); test: Inhibition of wild-type human partial length SYK (D354 to N635 residues) expressed in Escherichia coli BL21 assessed as residual activity at 1000 nM after 30 mins by Kinomescan method relative to control
[20] = target: Non-receptor tyrosine-protein kinase TNK1 (Homo sapiens) (UniProt Q13470); test: Inhibition of wild-type human full length TNK1 (M1 to P661 residues) expressed in Escherichia coli BL21 assessed as residual activity at 1000 nM after 30 mins by Kinomescan method relative to control
[21] = target: Serine/threonine-protein kinase TNNI3K (Homo sapiens) (UniProt Q59H18); test: Inhibition of wild-type human full length TNNI3K (M1 to S835 residues) expressed in Escherichia coli BL21 assessed as residual activity at 1000 nM after 30 mins by Kinomescan method relative to control
Sequence of Serine/threonine-protein kinase TNNI3K (Homo sapiens) (Q59H18 whole entry, the tested form may be a part): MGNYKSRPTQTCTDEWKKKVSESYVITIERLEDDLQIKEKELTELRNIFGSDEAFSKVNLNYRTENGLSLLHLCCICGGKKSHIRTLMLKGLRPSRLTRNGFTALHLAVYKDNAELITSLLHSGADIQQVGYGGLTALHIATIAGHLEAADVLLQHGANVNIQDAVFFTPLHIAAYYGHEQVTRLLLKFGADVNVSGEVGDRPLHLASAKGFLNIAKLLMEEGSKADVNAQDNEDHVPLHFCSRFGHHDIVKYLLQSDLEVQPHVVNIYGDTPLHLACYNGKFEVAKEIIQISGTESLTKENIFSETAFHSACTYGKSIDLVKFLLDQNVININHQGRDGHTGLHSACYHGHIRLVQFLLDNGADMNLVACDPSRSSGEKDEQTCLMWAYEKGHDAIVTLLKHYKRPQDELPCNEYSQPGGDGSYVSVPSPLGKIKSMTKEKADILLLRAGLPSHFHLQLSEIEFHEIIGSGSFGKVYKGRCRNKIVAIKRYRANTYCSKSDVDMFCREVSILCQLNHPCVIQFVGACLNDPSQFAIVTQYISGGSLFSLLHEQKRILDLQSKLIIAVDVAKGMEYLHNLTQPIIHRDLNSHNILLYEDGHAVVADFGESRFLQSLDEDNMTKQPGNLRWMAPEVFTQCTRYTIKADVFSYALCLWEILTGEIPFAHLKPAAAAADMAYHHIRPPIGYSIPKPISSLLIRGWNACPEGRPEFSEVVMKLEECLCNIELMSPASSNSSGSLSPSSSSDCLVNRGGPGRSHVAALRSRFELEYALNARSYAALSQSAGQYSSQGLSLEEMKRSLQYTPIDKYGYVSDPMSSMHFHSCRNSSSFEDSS

Sequence of Interleukin-1 receptor-associated kinase 3 (Homo sapiens) (Q9Y616 whole entry, the tested form may be a part): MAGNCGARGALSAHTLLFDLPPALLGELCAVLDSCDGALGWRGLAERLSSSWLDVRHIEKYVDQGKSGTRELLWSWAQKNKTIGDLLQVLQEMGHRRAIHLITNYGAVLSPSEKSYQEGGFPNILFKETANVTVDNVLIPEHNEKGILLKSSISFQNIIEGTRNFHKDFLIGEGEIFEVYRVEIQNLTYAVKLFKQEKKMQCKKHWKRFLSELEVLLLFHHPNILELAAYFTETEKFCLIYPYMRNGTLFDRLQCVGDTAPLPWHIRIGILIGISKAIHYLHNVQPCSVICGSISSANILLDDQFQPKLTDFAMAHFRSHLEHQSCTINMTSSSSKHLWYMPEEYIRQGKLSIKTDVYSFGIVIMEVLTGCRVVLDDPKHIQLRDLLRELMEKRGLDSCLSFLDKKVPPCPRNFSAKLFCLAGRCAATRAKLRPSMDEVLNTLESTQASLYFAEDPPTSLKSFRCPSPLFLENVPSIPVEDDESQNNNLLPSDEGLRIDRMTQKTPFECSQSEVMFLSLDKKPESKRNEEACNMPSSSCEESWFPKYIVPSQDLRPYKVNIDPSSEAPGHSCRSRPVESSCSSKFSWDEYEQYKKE
Sequence of Non-receptor tyrosine-protein kinase TNK1 (Homo sapiens) (Q13470 whole entry, the tested form may be a part): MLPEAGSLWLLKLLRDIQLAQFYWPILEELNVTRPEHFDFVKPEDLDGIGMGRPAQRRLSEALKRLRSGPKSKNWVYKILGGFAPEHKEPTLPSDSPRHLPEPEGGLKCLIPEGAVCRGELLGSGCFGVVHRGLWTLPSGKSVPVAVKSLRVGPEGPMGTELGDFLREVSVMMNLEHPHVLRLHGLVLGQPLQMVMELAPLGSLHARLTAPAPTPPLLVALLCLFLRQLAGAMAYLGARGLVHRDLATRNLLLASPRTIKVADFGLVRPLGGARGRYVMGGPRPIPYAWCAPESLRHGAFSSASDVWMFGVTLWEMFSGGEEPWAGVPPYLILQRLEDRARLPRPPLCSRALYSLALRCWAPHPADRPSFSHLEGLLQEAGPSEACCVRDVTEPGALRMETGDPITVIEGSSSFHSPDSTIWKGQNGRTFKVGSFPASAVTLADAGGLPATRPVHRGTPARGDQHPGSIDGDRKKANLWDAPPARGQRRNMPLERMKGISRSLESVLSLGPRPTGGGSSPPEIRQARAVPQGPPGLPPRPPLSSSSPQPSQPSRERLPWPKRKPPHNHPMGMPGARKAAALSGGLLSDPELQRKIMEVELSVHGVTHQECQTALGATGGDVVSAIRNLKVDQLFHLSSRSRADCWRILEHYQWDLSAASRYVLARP
Sequence of Serine/threonine-protein kinase B-raf (Homo sapiens) (P15056 whole entry, the tested form may be a part): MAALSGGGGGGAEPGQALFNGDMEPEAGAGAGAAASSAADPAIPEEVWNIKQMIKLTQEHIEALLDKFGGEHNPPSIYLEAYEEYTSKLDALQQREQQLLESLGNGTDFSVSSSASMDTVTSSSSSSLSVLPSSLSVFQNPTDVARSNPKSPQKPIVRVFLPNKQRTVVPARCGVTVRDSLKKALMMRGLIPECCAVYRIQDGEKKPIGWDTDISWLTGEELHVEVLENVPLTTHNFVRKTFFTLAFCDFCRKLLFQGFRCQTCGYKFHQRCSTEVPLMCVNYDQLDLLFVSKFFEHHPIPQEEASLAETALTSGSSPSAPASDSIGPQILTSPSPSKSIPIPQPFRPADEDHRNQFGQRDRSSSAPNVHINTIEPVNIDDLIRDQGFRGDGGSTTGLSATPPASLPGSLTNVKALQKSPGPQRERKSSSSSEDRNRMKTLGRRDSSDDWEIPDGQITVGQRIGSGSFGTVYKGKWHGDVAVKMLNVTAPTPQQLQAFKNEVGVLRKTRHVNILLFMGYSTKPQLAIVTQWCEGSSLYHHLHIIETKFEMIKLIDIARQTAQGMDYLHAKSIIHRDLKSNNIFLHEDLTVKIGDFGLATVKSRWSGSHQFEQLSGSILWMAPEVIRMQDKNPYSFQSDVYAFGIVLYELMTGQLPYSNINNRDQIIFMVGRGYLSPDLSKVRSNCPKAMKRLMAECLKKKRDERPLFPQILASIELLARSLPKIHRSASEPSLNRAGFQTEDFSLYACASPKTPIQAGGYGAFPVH
Sequence of Phosphatidylinositol 4,5-bisphosphate 3-kinase catalytic subunit alpha isoform (Homo sapiens), P42336 [E542K] (P42336 whole entry E542K, the tested form may be a part, canonical isoform): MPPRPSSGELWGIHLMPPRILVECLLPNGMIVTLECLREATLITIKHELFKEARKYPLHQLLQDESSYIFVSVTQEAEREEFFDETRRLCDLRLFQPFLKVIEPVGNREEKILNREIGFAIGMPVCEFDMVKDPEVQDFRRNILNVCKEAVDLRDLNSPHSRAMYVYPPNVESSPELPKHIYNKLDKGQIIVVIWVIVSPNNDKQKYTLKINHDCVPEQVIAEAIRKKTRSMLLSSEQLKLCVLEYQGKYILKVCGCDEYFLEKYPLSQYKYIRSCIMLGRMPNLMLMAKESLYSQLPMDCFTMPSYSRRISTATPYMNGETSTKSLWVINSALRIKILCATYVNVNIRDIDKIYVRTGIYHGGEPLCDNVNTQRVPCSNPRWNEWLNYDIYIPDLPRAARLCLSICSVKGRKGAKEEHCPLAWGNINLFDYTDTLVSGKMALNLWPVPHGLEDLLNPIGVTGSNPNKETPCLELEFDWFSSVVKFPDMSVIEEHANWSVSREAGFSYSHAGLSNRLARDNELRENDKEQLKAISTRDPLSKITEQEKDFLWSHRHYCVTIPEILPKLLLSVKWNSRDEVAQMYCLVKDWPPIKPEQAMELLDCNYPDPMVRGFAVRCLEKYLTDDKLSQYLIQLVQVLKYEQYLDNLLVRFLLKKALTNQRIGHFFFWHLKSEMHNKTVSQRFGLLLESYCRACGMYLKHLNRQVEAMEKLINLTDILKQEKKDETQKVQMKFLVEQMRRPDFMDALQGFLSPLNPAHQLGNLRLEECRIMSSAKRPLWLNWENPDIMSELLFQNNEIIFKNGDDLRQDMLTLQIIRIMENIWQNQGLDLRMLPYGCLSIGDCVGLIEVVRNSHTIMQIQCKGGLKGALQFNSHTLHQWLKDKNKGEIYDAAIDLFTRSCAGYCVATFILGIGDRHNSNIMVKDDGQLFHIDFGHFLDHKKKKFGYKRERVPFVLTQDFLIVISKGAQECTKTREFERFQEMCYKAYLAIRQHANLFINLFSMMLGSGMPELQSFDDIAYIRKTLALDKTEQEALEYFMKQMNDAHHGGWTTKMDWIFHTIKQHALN
Sequence of Phosphatidylinositol 4,5-bisphosphate 3-kinase catalytic subunit alpha isoform (Homo sapiens), P42336 [E545A] (P42336 whole entry E545A, the tested form may be a part, canonical isoform): as the sequence (P42336 whole entry E542K, the tested form may be a part, canonical isoform) above, with K542E, E545A counted along it
Sequence of Fibroblast growth factor receptor 3 (P22607 whole entry, the tested form may be a part): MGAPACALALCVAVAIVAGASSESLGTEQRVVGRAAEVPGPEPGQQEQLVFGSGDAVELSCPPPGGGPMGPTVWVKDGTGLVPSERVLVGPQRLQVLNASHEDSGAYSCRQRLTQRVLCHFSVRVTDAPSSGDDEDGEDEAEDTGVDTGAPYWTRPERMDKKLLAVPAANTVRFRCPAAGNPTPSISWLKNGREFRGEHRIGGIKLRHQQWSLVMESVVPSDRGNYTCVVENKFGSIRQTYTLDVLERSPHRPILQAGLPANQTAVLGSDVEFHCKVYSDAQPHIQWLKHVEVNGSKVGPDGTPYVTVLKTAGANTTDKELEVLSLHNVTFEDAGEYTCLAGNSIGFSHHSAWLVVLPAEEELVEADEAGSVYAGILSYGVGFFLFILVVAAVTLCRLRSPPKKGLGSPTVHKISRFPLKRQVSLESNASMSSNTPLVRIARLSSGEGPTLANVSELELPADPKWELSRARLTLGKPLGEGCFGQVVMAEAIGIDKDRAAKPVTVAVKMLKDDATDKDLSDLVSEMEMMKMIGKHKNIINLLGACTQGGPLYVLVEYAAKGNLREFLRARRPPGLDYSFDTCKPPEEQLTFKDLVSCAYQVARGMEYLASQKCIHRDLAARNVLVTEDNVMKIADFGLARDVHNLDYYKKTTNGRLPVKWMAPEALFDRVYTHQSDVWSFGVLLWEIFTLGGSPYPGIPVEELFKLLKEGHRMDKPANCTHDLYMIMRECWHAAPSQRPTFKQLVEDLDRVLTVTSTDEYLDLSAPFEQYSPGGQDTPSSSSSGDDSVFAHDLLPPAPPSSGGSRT

## COc1cc(OC)c(Cl)c(N2Cc3cnc(Nc4ccc(F)cc4)nc3N(C3CCN(C(=O)/C=C/CN(C)C)CC3)C2=O)c1Cl
[1]
  IC50: 5.07 nM
[2]
  Activity: 47%
[3]
  Activity: 100%
[4]
  Activity: 100%
[5]
  Activity: 96%
[6]
  Activity: 80%
[7]
  Activity: 100%
[8]
  Activity: 100%
[9]
  Activity: 88%
[10]
  Activity: 85%
[11]
  Activity: 94%
[12]
  Activity: 92%
[13]
  Activity: 86%
[14]
  Activity: 90%
[15]
  Activity: 100%
[16]
  Activity: 95%
[17]
  Activity: 100%
[18]
  Activity: 100%
[19]
  Activity: 100%
[20]
  Activity: 93%
[21]
  Activity: 100%
